Experimental data published in the M2OR odorant receptor database.

Experiments:
Settings in all cases: stereoisomer not certain
UniProt Q8VGC6 = target: T1, UniProt Q8VGC6
T1 sequence (whole entry): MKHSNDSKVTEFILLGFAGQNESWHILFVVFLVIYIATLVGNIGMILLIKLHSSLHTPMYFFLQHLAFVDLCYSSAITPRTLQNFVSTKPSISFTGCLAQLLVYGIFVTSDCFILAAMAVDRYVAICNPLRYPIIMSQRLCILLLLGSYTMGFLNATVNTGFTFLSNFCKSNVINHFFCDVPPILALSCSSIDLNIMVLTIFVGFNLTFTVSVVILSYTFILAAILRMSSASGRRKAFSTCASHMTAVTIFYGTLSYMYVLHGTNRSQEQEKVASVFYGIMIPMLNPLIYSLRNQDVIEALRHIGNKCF
In short: (§1)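 Each entry records the cell line, G-protein, co-transfected protein and tags used. Methods varied with the source, often transient luciferase assays in mammalian cell lines. A receptor–molecule pair is called responsive (active) if the original authors judged its signal statistically different from baseline and non-responsive (inactive) otherwise.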

UniProt Q8VGD7 = target: T2, UniProt Q8VGD7
T2 sequence (whole entry): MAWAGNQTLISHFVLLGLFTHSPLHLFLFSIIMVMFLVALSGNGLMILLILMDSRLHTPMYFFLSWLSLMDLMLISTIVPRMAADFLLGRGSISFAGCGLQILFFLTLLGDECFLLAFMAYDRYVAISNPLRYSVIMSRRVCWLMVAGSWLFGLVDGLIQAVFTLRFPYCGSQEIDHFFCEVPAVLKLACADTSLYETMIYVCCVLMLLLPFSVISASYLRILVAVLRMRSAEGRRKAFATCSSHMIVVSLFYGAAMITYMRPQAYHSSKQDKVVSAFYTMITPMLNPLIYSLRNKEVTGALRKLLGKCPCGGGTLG
In short: as §1

UniProt Q8VGH1 = target: T3, UniProt Q8VGH1
T3 sequence (whole entry): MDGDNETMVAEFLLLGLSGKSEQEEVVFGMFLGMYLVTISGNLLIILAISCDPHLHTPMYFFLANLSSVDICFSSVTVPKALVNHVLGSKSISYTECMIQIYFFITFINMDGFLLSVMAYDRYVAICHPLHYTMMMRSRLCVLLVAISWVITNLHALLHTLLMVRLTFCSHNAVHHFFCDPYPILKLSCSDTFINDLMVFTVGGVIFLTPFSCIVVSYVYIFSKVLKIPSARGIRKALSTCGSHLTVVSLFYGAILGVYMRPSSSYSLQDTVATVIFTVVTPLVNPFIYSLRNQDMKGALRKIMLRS
In short: as §1

UniProt Q8VGJ1 = target: T4, UniProt Q8VGJ1
T4 sequence (whole entry): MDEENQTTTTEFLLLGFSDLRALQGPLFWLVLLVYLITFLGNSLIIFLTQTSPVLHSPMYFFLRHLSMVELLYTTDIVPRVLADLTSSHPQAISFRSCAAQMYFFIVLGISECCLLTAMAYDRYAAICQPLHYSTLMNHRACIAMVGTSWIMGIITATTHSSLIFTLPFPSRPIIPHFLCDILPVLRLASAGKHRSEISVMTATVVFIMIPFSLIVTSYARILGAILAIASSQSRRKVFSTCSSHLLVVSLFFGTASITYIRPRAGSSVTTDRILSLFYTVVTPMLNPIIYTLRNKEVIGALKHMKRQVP
In short: as §1

UniProt Q8VGJ3 = target: T5, UniProt Q8VGJ3
T5 sequence (whole entry): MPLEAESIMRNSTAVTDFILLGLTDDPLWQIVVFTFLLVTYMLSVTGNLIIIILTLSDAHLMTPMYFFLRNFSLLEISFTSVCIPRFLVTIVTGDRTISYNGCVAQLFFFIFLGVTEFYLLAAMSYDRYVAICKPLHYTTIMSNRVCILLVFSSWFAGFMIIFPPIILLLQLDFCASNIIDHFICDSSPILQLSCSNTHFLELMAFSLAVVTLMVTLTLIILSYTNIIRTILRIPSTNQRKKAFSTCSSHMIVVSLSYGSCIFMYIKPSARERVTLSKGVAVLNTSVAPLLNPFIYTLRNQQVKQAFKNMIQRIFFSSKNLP
In short: as §1

UniProt Q8VGJ5 = target: T6, UniProt Q8VGJ5
T6 sequence (whole entry): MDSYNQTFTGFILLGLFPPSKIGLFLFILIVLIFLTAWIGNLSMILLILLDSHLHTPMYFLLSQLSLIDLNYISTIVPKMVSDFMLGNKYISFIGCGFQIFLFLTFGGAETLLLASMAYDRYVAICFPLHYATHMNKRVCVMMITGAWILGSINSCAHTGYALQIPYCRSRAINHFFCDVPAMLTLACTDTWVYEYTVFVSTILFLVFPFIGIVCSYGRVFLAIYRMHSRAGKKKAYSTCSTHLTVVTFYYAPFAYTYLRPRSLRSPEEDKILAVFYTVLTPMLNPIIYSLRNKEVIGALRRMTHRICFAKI
In short: as §1

UniProt Q8VGL0 = target: T7, UniProt Q8VGL0
T7 sequence (whole entry): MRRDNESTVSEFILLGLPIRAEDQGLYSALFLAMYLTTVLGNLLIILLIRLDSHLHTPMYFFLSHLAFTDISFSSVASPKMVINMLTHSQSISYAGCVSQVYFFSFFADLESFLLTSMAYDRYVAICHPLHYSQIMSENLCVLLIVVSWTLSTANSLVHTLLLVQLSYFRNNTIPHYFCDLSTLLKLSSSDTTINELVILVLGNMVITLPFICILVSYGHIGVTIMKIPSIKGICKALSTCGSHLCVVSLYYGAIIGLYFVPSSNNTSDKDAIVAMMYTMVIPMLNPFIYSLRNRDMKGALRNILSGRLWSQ
In short: as §1

UniProt Q8VGL7 = target: T8, UniProt Q8VGL7
T8 sequence (whole entry): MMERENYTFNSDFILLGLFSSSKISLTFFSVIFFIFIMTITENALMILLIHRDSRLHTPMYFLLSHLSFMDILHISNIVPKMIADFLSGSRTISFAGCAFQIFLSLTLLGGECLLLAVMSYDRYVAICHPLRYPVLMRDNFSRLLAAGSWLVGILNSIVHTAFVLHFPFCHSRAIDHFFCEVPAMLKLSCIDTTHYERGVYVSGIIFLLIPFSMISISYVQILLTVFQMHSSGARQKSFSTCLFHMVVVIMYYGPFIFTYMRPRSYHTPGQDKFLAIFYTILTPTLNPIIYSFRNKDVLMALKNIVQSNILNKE
In short: as §1

UniProt Q8VGM2 = target: T9, UniProt Q8VGM2
T9 sequence (whole entry): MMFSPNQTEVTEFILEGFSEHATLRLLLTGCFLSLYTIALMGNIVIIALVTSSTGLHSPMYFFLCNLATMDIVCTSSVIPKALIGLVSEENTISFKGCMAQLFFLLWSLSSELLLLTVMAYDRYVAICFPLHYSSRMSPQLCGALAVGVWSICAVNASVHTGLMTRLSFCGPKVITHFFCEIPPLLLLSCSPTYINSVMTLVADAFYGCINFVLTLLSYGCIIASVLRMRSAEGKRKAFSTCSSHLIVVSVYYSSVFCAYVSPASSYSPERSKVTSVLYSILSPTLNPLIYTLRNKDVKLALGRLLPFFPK
In short: as §1

UniProt Q8VGP6 = target: T10, UniProt Q8VGP6
T10 sequence (whole entry): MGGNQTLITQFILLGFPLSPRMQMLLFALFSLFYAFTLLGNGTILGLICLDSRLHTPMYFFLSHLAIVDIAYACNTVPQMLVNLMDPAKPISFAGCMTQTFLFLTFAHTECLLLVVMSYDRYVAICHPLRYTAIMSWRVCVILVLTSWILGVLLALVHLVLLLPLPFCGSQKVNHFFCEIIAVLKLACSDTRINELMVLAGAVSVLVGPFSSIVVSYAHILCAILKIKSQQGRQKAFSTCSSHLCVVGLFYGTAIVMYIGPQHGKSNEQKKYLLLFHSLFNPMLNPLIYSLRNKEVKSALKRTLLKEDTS
In short: as §1

UniProt Q8VGQ3 = target: T11, UniProt Q8VGQ3
T11 sequence (whole entry): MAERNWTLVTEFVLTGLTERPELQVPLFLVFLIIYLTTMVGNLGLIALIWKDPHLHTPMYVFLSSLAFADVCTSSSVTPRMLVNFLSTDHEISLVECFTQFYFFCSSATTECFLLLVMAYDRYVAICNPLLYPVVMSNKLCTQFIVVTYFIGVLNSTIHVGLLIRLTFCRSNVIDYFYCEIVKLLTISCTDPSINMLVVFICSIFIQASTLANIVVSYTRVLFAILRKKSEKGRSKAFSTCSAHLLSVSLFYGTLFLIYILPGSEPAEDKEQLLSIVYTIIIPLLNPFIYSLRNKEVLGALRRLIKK
In short: as §1

UniProt Q8VGT4 = target: T12, UniProt Q8VGT4
T12 sequence (whole entry): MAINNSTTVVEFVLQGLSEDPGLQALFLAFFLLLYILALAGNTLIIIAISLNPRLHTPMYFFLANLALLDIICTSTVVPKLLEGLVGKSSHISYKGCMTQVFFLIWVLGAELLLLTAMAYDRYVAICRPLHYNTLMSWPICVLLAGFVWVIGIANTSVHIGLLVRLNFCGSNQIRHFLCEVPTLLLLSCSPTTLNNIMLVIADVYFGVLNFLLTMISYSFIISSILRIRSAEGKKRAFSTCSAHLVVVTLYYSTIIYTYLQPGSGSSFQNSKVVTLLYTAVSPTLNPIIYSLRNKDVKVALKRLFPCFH
In short: as §1

UniProt Q8VGU3 = target: T13, UniProt Q8VGU3
T13 sequence (whole entry): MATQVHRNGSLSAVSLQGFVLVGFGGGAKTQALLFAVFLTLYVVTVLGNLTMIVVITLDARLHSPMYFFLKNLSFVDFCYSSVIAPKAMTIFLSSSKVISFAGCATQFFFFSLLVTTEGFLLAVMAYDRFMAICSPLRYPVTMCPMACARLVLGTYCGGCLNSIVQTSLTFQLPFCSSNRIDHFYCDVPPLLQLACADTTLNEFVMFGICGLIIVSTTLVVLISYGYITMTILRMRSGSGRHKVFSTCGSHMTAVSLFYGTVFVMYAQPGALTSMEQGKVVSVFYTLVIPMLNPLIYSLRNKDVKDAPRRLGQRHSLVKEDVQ
In short: as §1

UniProt Q8VGV1 = target: T14, UniProt Q8VGV1
T14 sequence (whole entry): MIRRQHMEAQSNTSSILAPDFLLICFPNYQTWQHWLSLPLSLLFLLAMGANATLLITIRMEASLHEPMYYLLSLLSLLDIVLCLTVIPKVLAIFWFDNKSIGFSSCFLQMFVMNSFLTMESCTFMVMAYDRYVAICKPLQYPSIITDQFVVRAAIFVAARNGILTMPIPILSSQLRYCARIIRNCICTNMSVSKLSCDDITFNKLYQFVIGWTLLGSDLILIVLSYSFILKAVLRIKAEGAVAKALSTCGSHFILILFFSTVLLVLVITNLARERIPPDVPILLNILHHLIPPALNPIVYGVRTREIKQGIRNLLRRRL
In short: as §1

UniProt Q8VGV7 = target: T15, UniProt Q8VGV7
T15 sequence (whole entry): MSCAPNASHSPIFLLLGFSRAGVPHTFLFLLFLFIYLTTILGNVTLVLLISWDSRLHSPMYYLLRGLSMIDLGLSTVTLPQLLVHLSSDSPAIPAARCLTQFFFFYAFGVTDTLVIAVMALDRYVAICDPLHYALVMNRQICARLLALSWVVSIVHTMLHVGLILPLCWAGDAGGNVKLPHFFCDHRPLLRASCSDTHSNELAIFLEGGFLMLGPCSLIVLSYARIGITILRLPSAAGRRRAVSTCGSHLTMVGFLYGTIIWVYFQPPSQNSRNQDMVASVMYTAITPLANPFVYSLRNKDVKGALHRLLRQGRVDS
In short: as §1

UniProt Q8VGX3 = target: T16, UniProt Q8VGX3
T16 sequence (whole entry): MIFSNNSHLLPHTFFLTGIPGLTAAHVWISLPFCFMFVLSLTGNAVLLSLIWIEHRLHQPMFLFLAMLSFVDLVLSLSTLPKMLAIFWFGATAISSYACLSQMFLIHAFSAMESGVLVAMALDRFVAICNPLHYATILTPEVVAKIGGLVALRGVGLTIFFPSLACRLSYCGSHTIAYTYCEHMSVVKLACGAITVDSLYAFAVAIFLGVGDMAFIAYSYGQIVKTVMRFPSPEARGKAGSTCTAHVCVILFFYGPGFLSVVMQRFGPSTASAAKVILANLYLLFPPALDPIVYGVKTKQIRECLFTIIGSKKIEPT
In short: as §1

UniProt Q8VGX5 = target: T17, UniProt Q8VGX5
T17 sequence (whole entry): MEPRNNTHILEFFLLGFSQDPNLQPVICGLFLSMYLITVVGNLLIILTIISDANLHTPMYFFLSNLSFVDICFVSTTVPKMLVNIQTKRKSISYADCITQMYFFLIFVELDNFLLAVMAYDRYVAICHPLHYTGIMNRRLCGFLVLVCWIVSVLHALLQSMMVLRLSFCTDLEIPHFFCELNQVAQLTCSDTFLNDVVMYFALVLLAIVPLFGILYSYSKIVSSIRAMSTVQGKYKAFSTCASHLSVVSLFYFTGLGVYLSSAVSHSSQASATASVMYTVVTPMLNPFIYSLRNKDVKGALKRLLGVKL
In short: as §1

Measured: odorant receptor agonist call

CCCCCCCCS
active: UniProt Q8VGC6
inactive: all other assays above

CC(O)c1ccccc1 (stereo not drawn)
inactive: UniProt Q8VGC6

Cc1nccnc1C
inactive: UniProt Q8VGC6

CCCCOC
inactive: UniProt Q8VGC6

CCCC(=O)OCC
inactive: UniProt Q8VGC6

CC(=O)OCC=C(C)C
active: UniProt Q8VGC6 | UniProt Q8VGJ5 | UniProt Q8VGX5
inactive: all other assays above
